The source of these data is ChEMBL document CHEMBL4513216, “Probing the Open Global Health Chemical Diversity Library for Multistage-Active Starting Points for Next-Generation Antimalarials” (ACS Infect Dis, 2020).

The structures appear in SMILES notation.

The nature of this series: Toxicity liver stage against HepG2, at 10uM. It is filed as cell-based. Details: test concentration 10 uM, cell line HepG2-A16-CD81EGFP. As to conditions: human, HepG2-A16-CD81EGFP cells; read-out: INHIBITION
A digest of the protocol:
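Uninfected HepG2-A16-CD81EGFP cells, 3 × 10^3 per well, 1536-well, plated on prespotted compound at 10 μM final, parasite-free screening media added to match infected plates; puromycin 10 μM positive, DMSO 0.5% negative; run in parallel with 48 h PbLuc assay at 37 °C, 5% CO2; viability by CellTiter-Glo luminescence, normalized to controls.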
For the compound `CC(=O)N1C[C@@H](F)[C@@H](OCc2nc3cc(C)c(C)cc3[nH]2)C1`, the cytotoxicity at 10 µM was determined as 1.77%.
With `COCCOc1ncccc1-c1noc([C@@H]2CCCN2C2CCC2)n1` the figure was -7.68%; with `COc1ccc(CNC[C@H]2COCc3nc4cccnc4n32)cc1`, -0.61%.
With `CC(=O)N1CC[C@H]2CC(=O)N(C3CC3)CC[C@H]2C1`, the cytotoxicity at 10 µM is -0.434%.
To `Cc1occc(=O)c1OCc1noc(C(=O)NC2CCCC2)n1` belongs 0.618%; to `COc1cc2c(cc1OC)C(=O)C(Sc1nncn1C)C2` (stereo not given), -5.65%.
In the case of `Cc1cc(C(=O)Nc2n[nH]c(C3CC3)n2)c2c(C)noc2n1`, the cytotoxicity at 10 µM is -1.86%.
Turning to `Cc1nccn1-c1ccc(=O)n(CCNC(=O)c2c(F)cccc2Cl)n1`, the cytotoxicity at 10 µM was -9.98%.
With `O=C(O)CC(CC(=O)NCCc1cccs1)c1cccs1` (stereo not given) the figure was -11.4%.
With `Cc1cccc(C(=O)N2CCC3(CC(C(=O)N(C)C(C)C)=NO3)C2)c1` (stereo not given) the figure was -127%; with `Cc1ccc(N2N=C(C(=O)O)S(=O)(=O)c3cccnc32)cc1`, -8.87%.
With `CC(C)n1[nH]c(=O)c2c1NC(=O)CSC2c1ccc(OCC(N)=O)cc1` (stereo not given) the figure was 8.46%; with `c1ccc(O[C@H]2CC[C@H]3[C@H]2OCCN3Cc2nccs2)nc1`, -12.6%.
With `c1nc2c(c(C3CC3)n1)CCN(Cc1ccoc1)CC2`, the cytotoxicity at 10 µM was -22.7%.
Consider `CC(C(=O)N1CCN(c2ccc(F)cc2)CC1)n1cc(Br)cn1` (stereo not given), for which the cytotoxicity at 10 µM is 9.35%.
For `COc1ncc(CN2CCCC(c3[nH]ncc3S(C)(=O)=O)C2)cn1` (stereo not given), the cytotoxicity at 10 µM was found to be 7.24%.
For the compound `COCCOCCSc1nnc(Cc2ccccc2F)o1`, the cytotoxicity at 10 µM came to 14.5%.
With `CCN(CCO)Cc1ccc(Br)c2cccnc12` the figure was 1.95%; with `Cc1nccn1-c1ccc(NS(=O)(=O)c2cccnc2)cn1`, -4.73%; with `CCn1ccnc1CN1CCCN(C(=O)C2(C#N)CCCCC2)CC1`, 3.75%.
On to `O=c1[nH]c(=O)n(CC(O)c2ccccc2Cl)cc1Cl` (stereo not given), for which the cytotoxicity at 10 µM stood at 9.71%.
Regarding `Cc1ccc(C(=O)N2CCN(c3ncnc4nc(N)ccc34)CC2)o1`, the cytotoxicity at 10 µM stood at 7.55%.
To `Cc1nnc(C(C)N2CCN(Cc3noc(C(C)(C)C)n3)CC2)o1` (stereo not given) belongs -13.3%.
To `CC1CN(C)CCN1C(=O)c1cccn1Cc1cccs1` (stereo not given) belongs -14.1%; to `Cc1ccc(S(=O)(=O)N(C)CC(C)O)c(F)c1` (stereo not given), -11.4%; to `CC(C)CC(CCO)CNC(=O)N1CCOC2(CCCC2)C1` (stereo not given), 6.37%.
With `CCc1noc(C(C)N2CCN(CCc3ccncc3)CC2)n1` (stereo not given) the figure was 1.6%; with `Cc1ccc(C(NC(=O)CN2CCc3c(ncn3C)C2)C2CC2)cc1` (stereo not given), -2.43%; with `CCc1ncnc(N2CCOCC2CCO)c1F` (stereo not given), -2.56%.
As to `Cc1nnc(NCC2(c3ccccc3)CCOCC2)c(C#N)c1C`, the cytotoxicity at 10 µM was determined as 7.35%.
With `Cc1ccc(CNC(=O)NC2CCCN(c3ncccn3)C2)cn1` (stereo not given) the figure was 3.08%; with `COCCCn1ccc(NC(=O)NCCCNc2ccccc2)n1`, 4.97%; with `Cc1ncsc1CNC(=O)N1CCN(Cc2ccccc2)CC1C` (stereo not given), -131%.
To `Cn1nnc2c1CCN(C(C(=O)N1CCCCC1)c1ccccc1)C2` (stereo not given) belongs -2.56%; to `O=c1oc2ccccc2n1CCCN1CCCC1c1ccc(O)cc1` (stereo not given), 7.87%.
To `O=C(CCn1nnc2ccccc2c1=O)N(CC1CCOC1)C1CC1` (stereo not given) belongs -8.5%.
`COCCn1cc(NCc2cn(C)nc2-c2ccncc2)cn1`: the cytotoxicity at 10 µM amounted to 2.03%.
With `c1cnn(CCNCCCOc2ccc3c(c2)OCO3)c1` the figure was 7.61%; with `Cc1cccc(N2CCN(C(=O)Cc3ccccc3O)C(C)C2)n1` (stereo not given), 13.5%.
To `c1ccc2[nH]c(C3CCN(Cc4nnc(C5CC5)o4)CC3)nc2c1` belongs 0.152%; to `COc1cc(C)nc(N2CCN(C(=O)CCc3nccs3)CC2)n1`, -15.8%.
To `c1ccc(CO[C@@H]2CN(Cc3ccoc3)[C@@H]3COC[C@@H]32)nc1` belongs -105%; to `CCN(Cc1nccn1C)C(=O)c1ccc(NCc2ccccc2)nc1`, -14.3%; to `O=C(c1ccc[nH]1)N1CCc2ccc(S(=O)(=O)N3CCOCC3)cc2C1`, 3.99%.
In the case of `CCn1cc(CN2CCC(CN3CCCCC3)CC2)cc1C#N`, the cytotoxicity at 10 µM is -5.77%.
To `CN(CCC(O)c1ccccc1)c1cc(C2CC2)ncn1` (stereo not given) belongs -141%; to `COCCNCC1(O)CCCN(Cc2ccc(F)c(F)c2)C1=O` (stereo not given), 3.93%; to `O=C(CCCn1cncn1)N1CCC2(CCCN(CC3CC3)C2=O)C1` (stereo not given), -0.611%.
With `CCc1cc(N2C[C@H](C3CC3)[C@@H](N)C2)nc(N2CCOCC2)n1` the figure was -1.47%; with `Cc1cc(C)n(CC2(CNC(=O)C(c3ccccc3C)N(C)C)CC2)n1` (stereo not given), 1.79%.
To `N#Cc1cccc(N2CCC3(CCC(=O)N(CC4CCCO4)C3)CC2)n1` (stereo not given) belongs 4.11%; to `CN1CC2(CCN(C(=O)c3ccc4nccnc4c3)CC2)CC1=O`, -1.7%.
With `CC(C)[C@H]1CN(Cc2ccncc2)C[C@@H]1NC(=O)C1(C#N)CCOCC1`, the cytotoxicity at 10 µM was -4.81%.
With `COc1cc(CN2CCN(CC3CC3)[C@@H]3CS(=O)(=O)C[C@@H]32)cc(OC)c1` the figure was 1.41%; with `CC(C)n1cnnc1CCNCc1cn(CCC(N)=O)c2ccccc12`, -3.81%; with `CS(=O)(=O)N(Cc1ccon1)c1ccc2c(c1)OCO2`, 1.06%.
To `CCNc1ncc(C(=O)N2Cc3nc(C)[nH]c(=O)c3C2)cn1` belongs -2.19%; to `C/C(=C\c1ccco1)CN(C)C(C)Cc1ccccn1` (stereo not given), 1.89%.
For the compound `CC(=O)NCCC1CCCCN1S(=O)(=O)c1cccc(C#N)c1` (stereo not given), the cytotoxicity at 10 µM is -10.8%.
To `CCn1c(Cn2cncn2)nnc1C1CCN(Cc2ccc(C)o2)CC1` belongs -12.9%; to `CSCCC(=O)N1CCC(Oc2cc(C)ccc2F)(C(=O)O)CC1`, -6.02%; to `O=C(c1coc(COc2cccc(F)c2)n1)N1CC[C@H](O)[C@@H](O)C1`, -11%.
On to `CN(C(=O)C1CCCCC1)[C@@H]1CCC[C@@H](N2CCOCC2)[C@@H]1O`, for which the cytotoxicity at 10 µM was -6.33%.
With `CC(C)n1ncc2cc(NC(=O)N3CCC(C(N)=O)C3)cnc21` (stereo not given) the figure was -1.85%; with `Cc1cccc(OCCNC(=O)CN2CCCC2c2noc(C)n2)c1` (stereo not given), -8.6%.
To `CCc1nc(C2CCCN2C(=O)c2cc3c(s2)CCC3)no1` (stereo not given) belongs -5.86%; to `Cc1nc2n(n1)CC(NCC(=O)Nc1cc(C)on1)CC2` (stereo not given), -12.8%; to `O=C(CCc1nc(-c2ccccn2)no1)N1CCCC1c1ccsc1` (stereo not given), -14.6%.
With `c1ccc(-n2ccc(CN3CCOC(Cn4cncn4)C3)n2)cc1` (stereo not given) the figure was 0.561%; with `CC(NC(=O)NCCCc1n[nH]c(N)c1C#N)c1ccc(Cl)cc1` (stereo not given), -12.5%.
As for `Cc1cn2nc(N3CCN(Cc4cc(C)on4)CC3)sc2n1`, the cytotoxicity at 10 µM is -12.1%.
`c1cnnc(N2CCCC2CNc2cnc3ccccc3n2)c1` (stereo not given): the cytotoxicity at 10 µM stood at 1.53%.
As to `CCOCC(O)CN1CCN(C(=O)c2cnc3n[nH]c(C)c3c2)CC1` (stereo not given), the cytotoxicity at 10 µM is -7.69%.
Consider `COc1ccc(Cl)cc1C(=O)N1CCCC(n2nc(C)nc2C)C1` (stereo not given), for which the cytotoxicity at 10 µM is -4.53%.
With `COc1ccc(C2CCCN2C(=O)c2csc(NC(C)=O)n2)cc1` (stereo not given) the figure was -5.82%; with `CC(NC(=O)Nc1cccnc1N1CCCC1)c1nncn1C` (stereo not given), -10.1%.
For `COc1cccc(CCC(=O)N2CCCC(n3cc(C)cn3)C2)c1` (stereo not given), the cytotoxicity at 10 µM came out at 4.28%.
With `CCn1cc(CN2CCCN(C(=O)Cc3ccc(C)nc3)CC2)cn1` the figure was -3.87%; with `OCC1CCCN1c1cc(N2CCN(c3ccccn3)CC2)ncn1` (stereo not given), 3.97%; with `O=C1CCCN1Cc1nnn2c1CN(c1cccnc1)CCC2`, 3.48%.
With `CCOCC1CN(C(=O)c2cnccn2)Cc2cnn(CC3CC3)c21` (stereo not given) the figure was -69.6%; with `CC(=O)NCC(=O)N1CCOC2(CCCN(c3cccnc3)C2)C1` (stereo not given), -12.8%; with `Cc1noc(C)c1CN1CC[C@H]2[C@@H]1CCC(=O)N2CC1CCOCC1`, -1.38%.
With `CS(=O)(=O)NC[C@]12COC[C@H]1CN(CC1CCCC1)C2` the figure was 1.52%; with `COCC1CC2(CCN(C(=O)c3cc(C)oc3C)CC2)CN1C(C)C` (stereo not given), -11.4%.
`Cn1cc(C[C@H]2[C@H](O)CCN2CC2CCOCC2)cn1`: the cytotoxicity at 10 µM was -65.7%.
To `O=C(c1cocn1)N1C[C@@H]2CN(CC3CC3)CCO[C@@H]2C1` belongs -2.29%; to `CN(C)C(=O)N1Cc2ncn(C)c2C(COCC2CCOCC2)C1` (stereo not given), -69.9%; to `CC(=O)NCC(=O)N1CCN(CCN(C)C)c2ncccc2C1`, -104%.
With `O=C(O)c1c(-c2cccnc2)ncc2c1CCN(Cc1cccnc1)C2`, the cytotoxicity at 10 µM was -3.14%.
To `NC(=O)COc1ccc(CNCc2ccc(F)cc2F)cc1` belongs -14.4%.
To `COc1ccc(CC(=O)N2Cc3nccn3CC(CN(C)C)C2)cc1` (stereo not given) belongs -116%.
To `O=C(C1CC=CC1)N1CCc2c(COCc3ccncc3)cncc2C1` belongs -7.79%; to `O=C1CO[C@@H]2CN(Cc3ccsc3)C[C@H]2N1Cc1ccncc1`, -73%.
Regarding `O=C(NC[C@H]1OC[C@@H]2CCN(Cc3ccco3)C[C@@H]21)c1ccnnc1`, the cytotoxicity at 10 µM is -143%.
